Measurements published in ChEMBL document CHEMBL1148478, “Benzo[f]azino[2,1-a]phthalazinium cations: novel DNA intercalating chromophores with antiproliferative activity” (2004).
The source made the active and inactive calls. The rule behind the calls is not given here.

Assays:
[1] = system: IGROV-1; assay: In vitro antiproliferative activity against human IGROV ovarian cell line; assay type: functional
How it was run: (§1)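 SRB colorimetric growth assay. Cells seeded at 5×10^3 per well in RPMI and left to attach in drug-free medium for 18 h. Compounds were then added in DMSO/H2O 3:7 and exposed for 72 h. Cells were fixed with cold 50% TCA for 60 min at 4 °C and stained with 0.4% SRB for 10 min. Bound dye was solubilized in Tris and OD read at 490 nm. GI50 was derived from control, test and time-zero OD. Triplicate; values above 10 μM were scored NS.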

[2] = system: HeLa; assay: In vitro antiproliferative activity against human HeLa cervix cell line; assay type: functional; how it was run: as §1
[3] = system: LNCaP; assay: In vitro antiproliferative activity against human LN-caP prostate cell line; assay type: functional; how it was run: as §1
[4] = system: IGROV-1; assay: In vitro antiproliferative activity against human IGROV-ET ovarian cell line; assay type: functional; how it was run: as §1
[5] = system: DU-145; assay: In vitro antiproliferative activity against human DU-145 prostate cell line; assay type: functional; how it was run: as §1
[6] = system: HT-29; assay: In vitro antiproliferative activity against human HT-29 colon cell line; assay type: functional; how it was run: as §1
[7] = system: K562; assay: In vitro antiproliferative activity against human K-562 cell line; assay type: functional; how it was run: as §1
[8] = system: SK-MEL-28; assay: In vitro antiproliferative activity against human MEL-28 melanoma cell line; assay type: functional; how it was run: as §1
[9] = system: HeLa; assay: In vitro antiproliferative activity against human HeLa-APL cervix cell line; assay type: functional; how it was run: as §1
[10] = system: LoVo; assay: In vitro antiproliferative activity against human LOVO colon cell line; assay type: functional; how it was run: as §1
[11] = system: LoVo; assay: In vitro antiproliferative activity against human LOVO-DOX colon cell line; assay type: functional; how it was run: as §1
[12] = system: PANC-1; assay: In vitro antiproliferative activity against human PANC-1 pancreas cell line; assay type: functional; how it was run: as §1
[13] = system: A549; assay: In vitro antiproliferative activity against human A-549 NSCL cell line; assay type: functional; how it was run: as §1
[14] = system: SK-BR-3; assay: In vitro antiproliferative activity against human SK-BR-3 breast cell line; assay type: functional; how it was run: as §1
[15] = system: LoVo; assay: In vitro antiproliferative activity against human LOVO-DOX colon cell line; NS = Not significant; assay type: functional, cell-based; how it was run: as §1
[16] = system: IGROV-1; assay: In vitro antiproliferative activity against human IGROV-ET ovarian cell line; NS = Not significant; assay type: functional, cell-based; how it was run: as §1
[17] = system: LoVo; assay: In vitro antiproliferative activity against human LOVO colon cell line; NS = Not significant; assay type: functional, cell-based; how it was run: as §1
[18] = system: HT-29; assay: In vitro antiproliferative activity against human HT-29 colon cell line; NS = Not significant; assay type: functional, cell-based; how it was run: as §1
[19] = system: SK-MEL-28; assay: In vitro antiproliferative activity against human MEL-28 melanoma cell line; NS = Not significant; assay type: functional, cell-based; how it was run: as §1
[20] = system: HeLa; assay: In vitro antiproliferative activity against human HeLa cervix cell line; NS = Not significant; assay type: functional, cell-based; how it was run: as §1
[21] = system: HeLa; assay: In vitro antiproliferative activity against human HeLa-APL cervix cell line; NS = Not significant; assay type: functional, cell-based; how it was run: as §1
[22] = system: PANC-1; assay: In vitro antiproliferative activity against human PANC-1 pancreas cell line; NS = Not significant; assay type: functional, cell-based; how it was run: as §1
[23] = system: DU-145; assay: In vitro antiproliferative activity against human DU-145 prostate cell line; NS = Not significant; assay type: functional, cell-based; how it was run: as §1
[24] = system: A549; assay: In vitro antiproliferative activity against human A-549 NSCL cell line; NS = Not significant; assay type: functional, cell-based; how it was run: as §1
[25] = system: K562; assay: In vitro antiproliferative activity against human K-562 cell line; NS = Not significant; assay type: functional, cell-based; how it was run: as §1

SMILES | GI50 [1] [nM] | GI50 [2] [nM] | GI50 [3] [nM] | GI50 [4] [nM] | GI50 [5] [nM] | GI50 [6] [nM] | GI50 [7] [nM] | GI50 [8] [nM] | GI50 [9] [nM] | GI50 [10] [nM] | GI50 [11] [nM] | GI50 [12] [nM] | GI50 [13] [nM] | GI50 [14] [nM] | GI50 [15] | GI50 [16] | GI50 [21] | further results
CCOc1ccc(-c2n[n+]3c(C)cccc3c3ccc4ccccc4c23)cc1 | 2400 | 1300 | 400 | 4500 | 1800 | 600 | 600 | 1200 | 1400 | 1000 | 7000 | 1000 | 800 | 500 | – | – | – | –
CCOc1ccc(-c2n[n+]3ccccc3c3ccc4ccccc4c23)cc1 | 3800 | 3100 | 500 | 8600 | 4800 | 1100 | 1200 | 2600 | 5000 | 2900 | 8000 | 2100 | 3000 | 1200 | – | – | – | –
COc1cccc2c1C(=O)c1c(O)c3c(c(O)c1C2=O)C[C@@](O)(C(=O)CO)C[C@@H]3O[C@H]1C[C@H](N)[C@H](O)[C@H](C)O1 [DOXORUBICIN] | 4400 | 10 | 20 | 2400 | 20 | 3100 | 30 | 3100 | 10 | 10 | 2400 | 3500 | 70 | 1100 | – | – | – | –
Cc1cccc2c3ccc4ccccc4c3c(-c3ccccc3)n[n+]12 | 1700 | 3800 | 400 | 2900 | 3100 | 1200 | 1500 | 2500 | 4100 | 3000 | 5400 | 3400 | 4200 | 500 | – | – | – | –
CCOc1ccc(-c2n[n+]3c4ccc(C)cc4ccc3c3ccc4ccccc4c23)cc1 | 400 | 300 | 70 | 1700 | 500 | 200 | 100 | 400 | 600 | 300 | – | 400 | 500 | 500 | inactive | – | – | –
CCOc1ccc(-c2n[n+]3c4ccccc4ccc3c3ccc4ccccc4c23)cc1 | 2600 | 4600 | 2600 | – | 5800 | 5400 | 6700 | 5300 | 7400 | 6300 | – | 4900 | 6000 | 3900 | inactive | inactive | – | –
c1ccc(-c2n[n+]3ccccc3c3ccc4ccccc4c23)cc1 | 100 | – | 5200 | – | – | – | 7600 | – | – | – | – | – | – | 9700 | inactive | inactive | inactive | GI50 [17]: inactive; GI50 [18]: inactive; GI50 [19]: inactive; GI50 [20]: inactive; GI50 [22]: inactive; GI50 [23]: inactive; GI50 [24]: inactive
Cc1ccc2c(ccc3c4ccc5ccccc5c4c(-c4ccccc4)n[n+]23)c1 | 500 | 500 | 200 | 1800 | 500 | 400 | 200 | 500 | – | 400 | 3600 | 700 | 600 | 500 | – | – | inactive | –
c1ccc(-c2n[n+]3c4ccccc4ccc3c3ccc4ccccc4c23)cc1 | 500 | 700 | 300 | 2000 | 1000 | 400 | 400 | 1000 | 100 | 600 | 3500 | 1300 | 800 | 500 | – | – | – | –
Cc1cc[n+]2nc(-c3ccccc3)c3c4ccccc4ccc3c2c1 | 6500 | – | 4000 | – | – | – | – | 8400 | – | – | – | – | – | 4600 | inactive | inactive | inactive | GI50 [17]: inactive; GI50 [18]: inactive; GI50 [25]: inactive; GI50 [20]: inactive; GI50 [22]: inactive; GI50 [23]: inactive; GI50 [24]: inactive
